In ChEMBL document CHEMBL4665734, “Optimization of globomycin analogs as novel gram-negative antibiotics” (Bioorg Med Chem Lett, 2020):
Values after ≈ are worked out from the molar mass of the structure shown. Starred links: 1 amine or outer side, 2 acyl side, 3 side chain; linkers in the order of their positions; H or OH if unused. Non-standard residues stand in square brackets, D forms with d. Residues, ends and D or L forms follow the SMILES beside them. *: point of attachment. X6 = C[C@H](CO[C@H](CC1C[C@H]2CC[C@@H](C1)C2)[C@@H](C)C(=O)[*:2])N[*:1]; dAlaψ(CH2NBu)Nle = CCCC[C@@H](C(=O)[*:2])N(CCCC)C[C@@H](C)N[*:1]; X3 = C[C@H](CO[C@H](CC1CC2(CCC2)C1)[C@@H](C)C(=O)[*:2])N[*:1]; X10 = CCCCCC[C@@H](OC[C@@H](CC)N[*:1])[C@@H](C)C(=O)[*:2]; X8 = CCCCCC[C@@H](O[C@@H](C)CN[*:1])[C@@H](C)C(=O)[*:2]; X9 = CCCCCC[C@@H](OCCN[*:1])[C@@H](C)C(=O)[*:2]; Cyclobutyl(trans-3-NH2) = N[C@H]1C[C@H](*)C1; Gly(cHept) = N[C@H](C(=O)O)C1CCCCCC1; aThr = C[C@H](O)[C@H](N)C(=O)O; NMeL = CN[C@@H](CC(C)C)C(=O)O; Chg = N[C@H](C(=O)O)C1CCCCC1; NMeNva = CCC[C@H](NC)C(=O)O; Dap = NC[C@H](N)C(=O)O; X5 = NCCCNCCC*

Key:
[1] = Stability of the compound in human plasma assessed as parent compound remaining after 24 hrs; assay type: ADME, cell-free; details: read-out: Stabilty
In short: (§1)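 Test compound incubated for 24 hour in human, rat or mouse plasma. Stability is reported as the percentage of parent compound remaining.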

[2] = Stability of the compound in mouse plasma assessed as parent compound remaining after 24 hrs; assay type: ADME, cell-free; details: read-out: Stabilty; in short: as §1
[3] = tested on: Escherichia coli; experiment: Inhibition of LspA in Escherichia coli CFT073imp4213 harboring outer membrane-permeable mutant assessed as inhibition of bacterial growth
In short: (§2)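 Read-out is the minimum inhibitory concentration, reported in µM.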

[4] = tested on: Escherichia coli CFT073; experiment: Inhibition of LspA in wild type Escherichia coli CFT073 assessed as inhibition of bacterial growth; in short: as §2
[5] = Growth inhibition of Staphylococcus aureus USA300
[6] = Stability of the compound in human plasma assessed as parent compound remaining after 6 hrs; assay type: ADME, cell-free; details: read-out: Stabilty
In short: (§3)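 Test compound incubated for 6 hour in human or mouse plasma. Stability is reported as the percentage of parent compound remaining.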

[7] = Stability of the compound in mouse plasma assessed as parent compound remaining after 6 hrs; assay type: ADME, cell-free; details: read-out: Stabilty; in short: as §3
[8] = Lipophilicity, logD of the compound at pH 7.4; details: buffer, pH 7.4, logD
[9] = Stability of the compound in rat plasma assessed as parent compound remaining after 24 hrs; assay type: ADME, cell-free; details: read-out: Stabilty; in short: as §1
[10] = Protein binding in rat plasma; assay type: ADME, cell-free; details: read-out: PPB (converted)
[11] = Protein binding in mouse plasma; assay type: ADME, cell-free; details: read-out: PPB (converted)
[12] = Clearance in rat liver microsomes; assay type: ADME, Microsome
In short: (§4)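 Intrinsic clearance in rat or mouse liver microsomes, expressed in mL/min/kg.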

[13] = Clearance in mouse liver microsomes; assay type: ADME, Microsome; in short: as §4
[14] = Clearance in iv dosed rat; assay type: ADME, organism-based; details: in vivo
[15] = Half life in iv dosed rat; assay type: ADME, organism-based; details: in vivo
[16] = Clearance in iv dosed mouse; assay type: ADME, organism-based; details: in vivo
[17] = Half life in iv dosed mouse; assay type: ADME, organism-based; details: in vivo
[18] = tested on: Enterobacter cloacae; experiment: Inhibition of LspA in Enterobacter cloacae assessed as inhibition of bacterial growth
[19] = tested on: Klebsiella pneumoniae; experiment: Inhibition of LspA in Klebsiella pneumoniae assessed as inhibition of bacterial growth
[20] = tested on: Pseudomonas aeruginosa; experiment: Inhibition of LspA in Pseudomonas aeruginosa assessed as inhibition of bacterial growth
[21] = tested on: Acinetobacter baumannii; experiment: Inhibition of LspA in Acinetobacter baumannii assessed as inhibition of bacterial growth
[22] = tested on: Jurkat; experiment: Cytotoxicity against human Jurkat cells; assay type: cell-based
In short: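 Jurkat cell growth assay. Result reported as antiproliferative EC50.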

| logD [8] | remaining at 24 h [9] [%] | fraction unbound [10] | fraction unbound [11] | CLhep predicted [12] [mL/min/kg] | CLhep predicted [13] [mL/min/kg] | clearance [14] [mL/min/kg] | half-life [15] [h] | clearance [16] [mL/min/kg] | half-life [17] [h] | MIC [18] [µM] | MIC [19] [µM] | MIC [20] [µM] | MIC [21] [µM] | SMILES | remaining at 24 h [1] [%] | remaining at 24 h [2] [%] | MIC [3] [µM] | MIC [4] [µM] | MIC [5] [µM] | EC50 [22] [µM] | further results |
| --- | --- | --- | --- | --- | --- | --- | --- | --- | --- | --- | --- | --- | --- | --- | --- | --- | --- | --- | --- | --- | --- |
| – | – | – | – | – | – | – | – | – | – | – | – | – | – | CCCCCC[C@H]1O[C@@H](C)CNC(=O)[C@H]([C@H](C)O)NC(=O)[C@H](CN)NC(=O)[C@H](C2CCCCC2)NC(=O)[C@H](CC(C)C)N(C)C(=O)[C@@H]1C (cyclo([Chg][Dap][aThr][X8][NMeL])) | 91 | 101 | 0.1 (≈ 0.0681 µg/mL) | 12 (≈ 8.17 µg/mL) | 100 (≈ 68.1 µg/mL) | – | – |
| – | – | – | – | – | – | – | – | – | – | – | – | – | – | CCCCCC[C@H]1OCCNC(=O)[C@H]([C@H](C)O)NC(=O)[C@H](CN)NC(=O)[C@H](C2CCCCC2)NC(=O)[C@H](CC(C)C)N(C)C(=O)[C@@H]1C (cyclo([Chg][Dap][aThr][X9][NMeL])) | – | – | 0.14 (≈ 0.0934 µg/mL) | 8.7 (≈ 5.8 µg/mL) | 100 (≈ 66.7 µg/mL) | – | remaining at 6 h [6]: 99%; remaining at 6 h [7]: 96% |
| – | – | – | – | – | – | – | – | – | – | – | – | – | – | CCCCCC[C@H]1OC[C@@H](CC)NC(=O)[C@H]([C@H](C)O)NC(=O)[C@H](CN)NC(=O)[C@H](C2CCCCC2)NC(=O)[C@H](CC(C)C)N(C)C(=O)[C@@H]1C (cyclo([Chg][Dap][aThr][X10][NMeL])) | 101 | 87 | 0.024 (≈ 0.0167 µg/mL) | 2.2 (≈ 1.53 µg/mL) | 50 (≈ 34.7 µg/mL) | – | – |
| 2.2 | 90 | 0.022 | 0.007 | 28 | 48 | 40 | 3.2 | 11 | 4 | 6.3 (≈ 4.79 µg/mL) | 8.8 (≈ 6.69 µg/mL) | 71 (≈ 54 µg/mL) | 18 (≈ 13.7 µg/mL) | CCC[C@H]1C(=O)N[C@@H](C2CCCCCC2)C(=O)N[C@@H](CN)C(=O)N[C@@H](CO[C@H]2C[C@H](N)C2)C(=O)N[C@H](C)CO[C@H](CC2CC3(CCC3)C2)[C@@H](C)C(=O)N1C (cyclo([Dap]S(Cyclobutyl(trans-3-NH2))[X3][NMeNva][Gly(cHept)])) | 103 | 84 | – | 2.2 (≈ 1.67 µg/mL) | 25 (≈ 19 µg/mL) | – | – |
| 1.7 | 94 | 0.026 | 0.003 | 21 | 41 | 15 | 5.8 | 17 | 2.1 | 3.1 (≈ 2.4 µg/mL) | 8.8 (≈ 6.81 µg/mL) | 100 (≈ 77.4 µg/mL) | 25 (≈ 19.4 µg/mL) | CCC[C@H]1C(=O)N[C@@H](C2CCCCCC2)C(=O)N[C@@H](CN)C(=O)N[C@@H](CO[C@H]2C[C@H](N)C2)C(=O)N[C@H](C)CO[C@H](CC2C[C@H]3CC[C@@H](C2)C3)[C@@H](C)C(=O)N1C (stereo partly drawn) (cyclo([Dap]S(Cyclobutyl(trans-3-NH2))[X6][NMeNva][Gly(cHept)])) | 99 | 95 | – | 0.78 (≈ 0.604 µg/mL) | 50 (≈ 38.7 µg/mL) | > 100 | – |
| 0.7 | 118 | 0.025 | 0.001 | – | 53 | – | – | 12 | 4.6 | 3.1 (≈ 2.5 µg/mL) | 3.1 (≈ 2.5 µg/mL) | 50 (≈ 40.3 µg/mL) | 50 (≈ 40.3 µg/mL) | CCC[C@H]1C(=O)N[C@@H](C2CCCCCC2)C(=O)N[C@@H](CN)C(=O)N[C@@H](COCCCNCCCN)C(=O)N[C@H](C)CO[C@H](CC2CC3(CCC3)C2)[C@@H](C)C(=O)N1C (cyclo([Dap]S(X5)[X3][NMeNva][Gly(cHept)])) | 103 | 106 | – | 1.6 (≈ 1.29 µg/mL) | 18 (≈ 14.5 µg/mL) | > 50 | – |
| 0.2 | – | 0.026 | 0.004 | – | – | – | – | 68 | 2.5 | 1.6 (≈ 1.31 µg/mL) | 1.6 (≈ 1.31 µg/mL) | 12 (≈ 9.83 µg/mL) | 25 (≈ 20.5 µg/mL) | CCC[C@H]1C(=O)N[C@@H](C2CCCCCC2)C(=O)N[C@@H](CN)C(=O)N[C@@H](COCCCNCCCN)C(=O)N[C@H](C)CO[C@H](CC2C[C@H]3CC[C@@H](C2)C3)[C@@H](C)C(=O)N1C (stereo partly drawn) (cyclo([Dap]S(X5)[X6][NMeNva][Gly(cHept)])) | – | – | – | 0.78 (≈ 0.639 µg/mL) | 12 (≈ 9.83 µg/mL) | > 100 | – |

| SMILES | logD [8] | remaining at 24 h [9] [%] | fraction unbound [10] | fraction unbound [11] | CLhep predicted [12] [mL/min/kg] | CLhep predicted [13] [mL/min/kg] | clearance [14] [mL/min/kg] | half-life [15] [h] | clearance [16] [mL/min/kg] | half-life [17] [h] | MIC [18] [µM] | MIC [19] [µM] | MIC [20] [µM] | MIC [21] [µM] | remaining at 24 h [1] [%] | remaining at 24 h [2] [%] | MIC [3] [µM] | MIC [4] [µM] | MIC [5] [µM] | EC50 [22] [µM] | further results |
| --- | --- | --- | --- | --- | --- | --- | --- | --- | --- | --- | --- | --- | --- | --- | --- | --- | --- | --- | --- | --- | --- |
| CCCC[C@H]1C(=O)N(C)[C@@H](CC(C)C)C(=O)N[C@@H](C2CCCCC2)C(=O)N[C@@H](CN)C(=O)N[C@@H]([C@H](C)O)C(=O)N[C@H](C)CN1CCCC (cyclo([Chg][Dap][aThr][dAlaψ(CH2NBu)Nle][NMeL])) | 3.4 | 102 | 0.005 | 0.004 | 27 | 77 | 53 | 2.6 | – | – | – | – | – | – | 97 | 89 | 0.017 (≈ 0.0116 µg/mL) | 1.6 (≈ 1.09 µg/mL) | 71 (≈ 48.3 µg/mL) | – | – |
